# Tested on: Human immunodeficiency virus 1
# Assay: Antiviral activity against Human immunodeficiency virus 1 LAI infected in human PBMC
# Assay type: functional, organism-based
# Details: Human immunodeficiency virus 1, M:B_Lai
# Method in brief: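 HIV-1 LAI replication in primary human peripheral blood mononuclear cells, with AZT as positive control.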
SMILES,EC50,EC90
Nc1nc2c(c(=O)[nH]1)c1c(N)ncnc1n2[C@@H]1O[C@H](CO)[C@@H](O)[C@H]1O,9.4 µM,24 µM
Cc1cn([C@H]2C[C@H](N=[N+]=[N-])[C@@H](CO)O2)c(=O)[nH]c1=O [ZIDOVUDINE],,0.028 µM
Nc1ncnc2c1c1c(=O)[nH]c(S)nc1n2[C@@H]1O[C@H](CO)[C@@H](O)[C@H]1O,9.6 µM,30.2 µM
Nc1ncnc2c1c1c(N)ncnc1n2[C@@H]1O[C@H](CO)[C@@H](O)[C@H]1O,> 100 µM,> 100 µM
C[C@@]1(O)[C@H](O)[C@@H](CO)O[C@H]1n1c2ncnc(N)c2c2c(=O)[nH]c(S)nc21,> 100 µM,> 100 µM
C[C@@]1(O)[C@H](O)[C@@H](CO)O[C@H]1n1c2ncnc(N)c2c2c(=O)[nH]c(=O)[nH]c21,> 100 µM,> 100 µM

# The remaining lines, values ahead:
EC50,EC90,SMILES
3.3 µM,> 100 µM,C[C@@]1(O)[C@H](O)[C@@H](CO)O[C@H]1n1c2ncnc(N)c2c2c(=O)[nH]c(N)nc21
≥ 100 µM,≥ 100 µM,C[C@@]1(O)[C@H](O)[C@@H](CO)O[C@H]1n1c2ncnc(N)c2c2c(N)ncnc21

# Tested on: not listed separately
# Assay: Cytotoxicity against human PBMC
# Assay type: cell-based
# Details: not given
row,SMILES,CC50
1,Nc1nc2c(c(=O)[nH]1)c1c(N)ncnc1n2[C@@H]1O[C@H](CO)[C@@H](O)[C@H]1O,3.1 µM
2,Cc1cn([C@H]2C[C@H](N=[N+]=[N-])[C@@H](CO)O2)c(=O)[nH]c1=O [ZIDOVUDINE],> 100 µM
3,Nc1ncnc2c1c1c(=O)[nH]c(S)nc1n2[C@@H]1O[C@H](CO)[C@@H](O)[C@H]1O,2.9 µM
4,C[C@@]1(O)[C@H](O)[C@@H](CO)O[C@H]1n1c2ncnc(N)c2c2c(=O)[nH]c(N)nc21,92.1 µM
5,Nc1ncnc2c1c1c(N)ncnc1n2[C@@H]1O[C@H](CO)[C@@H](O)[C@H]1O,53.8 µM
6,C[C@@]1(O)[C@H](O)[C@@H](CO)O[C@H]1n1c2ncnc(N)c2c2c(N)ncnc21,> 100 µM
7,C[C@@]1(O)[C@H](O)[C@@H](CO)O[C@H]1n1c2ncnc(N)c2c2c(=O)[nH]c(S)nc21,> 100 µM
8,C[C@@]1(O)[C@H](O)[C@@H](CO)O[C@H]1n1c2ncnc(N)c2c2c(=O)[nH]c(=O)[nH]c21,> 100 µM

# Tested on: not listed separately
# Assay: Cytotoxicity against human HuH7 cells assessed as reduction in rRNA levels at 120 hrs by RT-PCR analysis
# Assay type: cell-based, Huh-7
# Details: not given
row,SMILES,CC50 at 120 h
1,Nc1nc2c(c(=O)[nH]1)c1c(N)ncnc1n2[C@@H]1O[C@H](CO)[C@@H](O)[C@H]1O,< 10 µM
2,Cc1cn([C@H]2C[C@H](N=[N+]=[N-])[C@@H](CO)O2)c(=O)[nH]c1=O [ZIDOVUDINE],> 10 µM
3,Nc1ncnc2c1c1c(=O)[nH]c(S)nc1n2[C@@H]1O[C@H](CO)[C@@H](O)[C@H]1O,> 10 µM
4,C[C@@]1(O)[C@H](O)[C@@H](CO)O[C@H]1n1c2ncnc(N)c2c2c(=O)[nH]c(N)nc21,3 µM
5,Nc1ncnc2c1c1c(N)ncnc1n2[C@@H]1O[C@H](CO)[C@@H](O)[C@H]1O,> 10 µM
6,CCOC(=O)[C@H](C)NP(=O)(OC[C@H]1O[C@@H](n2c3ncnc(N)c3c3c(N)ncnc32)[C@](C)(O)[C@@H]1O)Oc1ccccc1 (stereo partly specified),> 10 µM
7,C[C@@]1(O)[C@H](O)[C@@H](CO)O[C@H]1n1c2ncnc(N)c2c2c(N)ncnc21,> 10 µM
8,C[C@@]1(O)[C@H](O)[C@@H](CO)O[C@H]1n1c2ncnc(N)c2c2c(=O)[nH]c(S)nc21,> 10 µM
9,C[C@@]1(O)[C@H](O)[C@@H](CO)O[C@H]1n1c2ncnc(N)c2c2c(=O)[nH]c(=O)[nH]c21,> 10 µM

# Tested on: not listed separately
# Assay: Cytotoxicity against African green monkey Vero cells
# Assay type: cell-based
# Details: chlorocebus sabaeus
row,SMILES,CC50
1,Nc1nc2c(c(=O)[nH]1)c1c(N)ncnc1n2[C@@H]1O[C@H](CO)[C@@H](O)[C@H]1O,63.1 µM
2,Cc1cn([C@H]2C[C@H](N=[N+]=[N-])[C@@H](CO)O2)c(=O)[nH]c1=O [ZIDOVUDINE],53 µM
3,Nc1ncnc2c1c1c(=O)[nH]c(S)nc1n2[C@@H]1O[C@H](CO)[C@@H](O)[C@H]1O,43.1 µM
4,C[C@@]1(O)[C@H](O)[C@@H](CO)O[C@H]1n1c2ncnc(N)c2c2c(=O)[nH]c(N)nc21,> 100 µM
5,Nc1ncnc2c1c1c(N)ncnc1n2[C@@H]1O[C@H](CO)[C@@H](O)[C@H]1O,82.5 µM
6,C[C@@]1(O)[C@H](O)[C@@H](CO)O[C@H]1n1c2ncnc(N)c2c2c(N)ncnc21,> 100 µM
7,C[C@@]1(O)[C@H](O)[C@@H](CO)O[C@H]1n1c2ncnc(N)c2c2c(=O)[nH]c(S)nc21,> 100 µM
8,C[C@@]1(O)[C@H](O)[C@@H](CO)O[C@H]1n1c2ncnc(N)c2c2c(=O)[nH]c(=O)[nH]c21,> 100 µM

# Tested on: not listed separately
# Assay: Cytotoxicity against human CEM cells
# Assay type: cell-based
# Details: CEM (CCRF-CEM) cells
row,SMILES,CC50
1,Nc1nc2c(c(=O)[nH]1)c1c(N)ncnc1n2[C@@H]1O[C@H](CO)[C@@H](O)[C@H]1O,20.2 µM
2,Cc1cn([C@H]2C[C@H](N=[N+]=[N-])[C@@H](CO)O2)c(=O)[nH]c1=O [ZIDOVUDINE],14.3 µM
3,Nc1ncnc2c1c1c(=O)[nH]c(S)nc1n2[C@@H]1O[C@H](CO)[C@@H](O)[C@H]1O,8.2 µM
4,C[C@@]1(O)[C@H](O)[C@@H](CO)O[C@H]1n1c2ncnc(N)c2c2c(=O)[nH]c(N)nc21,36.5 µM
5,Nc1ncnc2c1c1c(N)ncnc1n2[C@@H]1O[C@H](CO)[C@@H](O)[C@H]1O,29.5 µM
6,C[C@@]1(O)[C@H](O)[C@@H](CO)O[C@H]1n1c2ncnc(N)c2c2c(N)ncnc21,> 100 µM
7,C[C@@]1(O)[C@H](O)[C@@H](CO)O[C@H]1n1c2ncnc(N)c2c2c(=O)[nH]c(S)nc21,> 100 µM
8,C[C@@]1(O)[C@H](O)[C@@H](CO)O[C@H]1n1c2ncnc(N)c2c2c(=O)[nH]c(=O)[nH]c21,> 100 µM

# Tested on: Hepatitis C virus
# Assay: Antiviral activity against Hepatitis C virus infected in human HuH7 cells
# Assay type: functional, organism-based, Hepacivirus hominis
# Details: Huh-7
# Method in brief: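 Subgenomic HCV replicon in Huh7 cells; HCV RNA extracted and amplified to measure inhibition of replication, with cytotoxicity determined in the same cells at the same time.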
SMILES,EC50,EC90
Nc1nc2c(c(=O)[nH]1)c1c(N)ncnc1n2[C@@H]1O[C@H](CO)[C@@H](O)[C@H]1O,3 µM,22.5 µM
Cc1cn([C@H]2C[C@H](N=[N+]=[N-])[C@@H](CO)O2)c(=O)[nH]c1=O [ZIDOVUDINE],> 10 µM,> 10 µM
Nc1ncnc2c1c1c(=O)[nH]c(S)nc1n2[C@@H]1O[C@H](CO)[C@@H](O)[C@H]1O,> 10 µM,> 10 µM
Nc1ncnc2c1c1c(N)ncnc1n2[C@@H]1O[C@H](CO)[C@@H](O)[C@H]1O,> 10 µM,> 10 µM
C[C@@]1(O)[C@H](O)[C@@H](CO)O[C@H]1n1c2ncnc(N)c2c2c(=O)[nH]c(S)nc21,> 10 µM,> 10 µM
C[C@@]1(O)[C@H](O)[C@@H](CO)O[C@H]1n1c2ncnc(N)c2c2c(=O)[nH]c(=O)[nH]c21,> 10 µM,> 10 µM

# Now from value to molecule:
EC50,EC90,SMILES
3 µM,17.9 µM,C[C@@]1(O)[C@H](O)[C@@H](CO)O[C@H]1n1c2ncnc(N)c2c2c(=O)[nH]c(N)nc21
> 10 µM,> 10 µM,CCOC(=O)[C@H](C)NP(=O)(OC[C@H]1O[C@@H](n2c3ncnc(N)c3c3c(N)ncnc32)[C@](C)(O)[C@@H]1O)Oc1ccccc1 (stereo partly specified)
> 10 µM,> 10 µM,C[C@@]1(O)[C@H](O)[C@@H](CO)O[C@H]1n1c2ncnc(N)c2c2c(N)ncnc21

# From ChEMBL document CHEMBL2380249, “Synthesis and evaluation of Janus type nucleosides as potential HCV NS5B polymerase inhibitors” (Bioorg Med Chem Lett, 2013)
